# ChEMBL document CHEMBL2407024, “Antimicrobial activity of imidazo[1,5-a]quinoxaline derivatives with pyridinium moiety” (Eur J Med Chem, 2013)
# Columns and labels:
# Aspergillus niger [1] = assay: Antifungal activity against Aspergillus niger BKMF-1119 measured every 24 hrs for 14 days by conventional dilution method; assay type: functional
# Outline: (§1)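 Dilution assay in Sabouraud dextrose broth, inoculum 2 × 10^3–4 cfu/ml. MIC is the lowest concentration with no visible growth after 14 days of incubation. Run alongside a positive growth control and standard drug controls. Tests in duplicate, repeated twice.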
# [2] = test system: Trichophyton mentagrophytes; assay: Antifungal activity against Trichophyton mentagrophytes measured every 24 hrs for 14 days by conventional dilution method; assay type: functional; outline: as §1
# Candida albicans [3] = assay: Antifungal activity against Candida albicans 885-653 measured every 24 hrs for 14 days by conventional dilution method; assay type: functional; outline: as §1
# Pseudomonas aeruginosa [4] = assay: Antibacterial activity against Pseudomonas aeruginosa 9027 measured every 24 hrs for 5 days by conventional dilution method; assay type: functional
# Outline: (§2)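 Broth dilution in nutrient broth, inoculum 3 × 10⁵ cfu/ml. MIC is the lowest concentration showing no growth, read visually every 24 h over 5 days. Run alongside a positive growth control and standard drug controls. Tests in duplicate, repeated twice.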
# Staphylococcus aureus [5] = assay: Antibacterial activity against Staphylococcus aureus 209p measured every 24 hrs for 5 days by conventional dilution method; assay type: functional; outline: as §2
# Escherichia coli [6] = assay: Antibacterial activity against Escherichia coli F-50 measured every 24 hrs for 5 days by conventional dilution method; assay type: functional; outline: as §2
# Bacillus cereus [7] = assay: Antibacterial activity against Bacillus cereus 8035 measured every 24 hrs for 5 days by conventional dilution method; assay type: functional; outline: as §2
# [8] = Acute toxicity in ip dosed mouse; assay type: organism-based; settings: in vivo
# Outline: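 Mice; each compound given at 5 dose levels, 10 animals per dose (n = 50 per compound). Animals observed for 72 h; toxicity expressed as average lethal dose (LD50) calculated from mortality across dose groups.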
# Candida albicans [9] = assay: Fungicidal activity against Candida albicans 885-653 after 6 hrs; assay type: functional; settings: 885-653, 6 h
# Outline: (§3)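 Tubes of test compound (5 to 500 per ml, 1 mL in nutrient agar) with fungi were incubated at 26 °C for 6 h. Inocula were then prepared in Sabouraud dextrose broth and incubated at 26 °C. The fungicidal concentration is the one giving total cell death.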
# Pseudomonas aeruginosa [10] = assay: Bactericidal activity against Pseudomonas aeruginosa 9027 after 4 hrs; assay type: functional; settings: Pseudomonas aeruginosa, 9027, 4 h
# Outline: (§4)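 Tubes contained 1 mL test compound in nutrient agar, 5 to 500 per ml. Bacteria in normal saline broth (3 × 10⁵ cfu/ml, 1 mL) were added and held 4 h, then transferred onto meal-peptone agar plates and incubated at 37 °C. MBC is the dilution giving total cell death.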
# Bacillus cereus [11] = assay: Bactericidal activity against Bacillus cereus 8035 after 4 hrs; assay type: functional; settings: Bacillus cereus, 8035, 4 h; outline: as §4
# Staphylococcus aureus [12] = assay: Bactericidal activity against Staphylococcus aureus 209p after 4 hrs; assay type: functional; outline: as §4
# [13] = test system: Trichophyton mentagrophytes; assay: Fungicidal activity against Trichophyton mentagrophytes after 6 hrs; assay type: functional; outline: as §3
# Aspergillus niger [14] = assay: Fungicidal activity against Aspergillus niger BKMF-1119 after 6 hrs; assay type: functional; settings: BKMF-1119, 6 h; outline: as §3
# Escherichia coli [15] = assay: Bactericidal activity against Escherichia coli F-50 after 4 hrs; assay type: functional; settings: F-50, 4 h; outline: as §4
MIC (Aspergillus niger [1]) [µg/mL],MIC [2] [µg/mL],MIC (Candida albicans [3]) [µg/mL],MIC (Pseudomonas aeruginosa [4]) [µg/mL],MIC (Staphylococcus aureus [5]) [µg/mL],MIC (Escherichia coli [6]) [µg/mL],MIC (Bacillus cereus [7]) [µg/mL],SMILES,LD50 [8] [mg/kg],MFC (Candida albicans [9]) [µg/mL],MBC (Pseudomonas aeruginosa [10]) [µg/mL],MBC (Bacillus cereus [11]) [µg/mL],MBC (Staphylococcus aureus [12]) [µg/mL],MFC [13] [µg/mL],MFC (Aspergillus niger [14]) [µg/mL],MBC (Escherichia coli [15]) [µg/mL]
> 500,> 500,> 500,> 500,500,> 500,> 500,Cc1nc(-c2ccc[n+](Cc3ccccc3)c2)n2c1c(=O)[nH]c1ccccc12.[Cl-],,,,,,,,
> 500,500,50,> 500,1.5,> 500,6.3,CCCCCCCCCn1c(=O)c2c(-c3ccccc3)nc(-c3ccc[n+](CCCCCCCCC)c3)n2c2ccccc21.[Br-],,500,> 500,500,50,> 500,> 500,> 500
> 500,> 500,15.6,500,62.5,250,62.5,CCCCCCn1c(=O)c2c(-c3ccccc3)nc(-c3ccc[n+](CCCCCC)c3)n2c2ccccc21.[I-],,,,,,,,
> 500,> 500,25,> 500,62.5,> 500,125,CCCCCCCCCn1c(=O)c2c(-c3ccccc3)nc(-c3ccc[n+](CCCCCC)c3)n2c2ccccc21.[I-],,,,,,,,
> 500,> 500,> 500,> 500,7.8,> 500,7.8,CCCCCCCCCn1c(=O)c2c(-c3ccccc3)nc(-c3ccc[n+](CCCCCCCCC)c3)n2c2ccccc21.[I-],,> 500,> 500,> 500,500,> 500,> 500,> 500
> 500,250,3.9,> 500,> 500,> 500,> 500,O=c1[nH]c2ccccc2n2c(-c3ccc[n+](CCCC[n+]4cccc(-c5nc(-c6ccccc6)c6c(=O)[nH]c7ccccc7n56)c4)c3)nc(-c3ccccc3)c12.[Br-].[Br-],,,,,,,,
> 500,> 500,> 500,> 500,500,> 500,> 500,O=c1[nH]c2ccccc2n2c(-c3ccc[n+](CCCCCC[n+]4cccc(-c5nc(-c6ccccc6)c6c(=O)[nH]c7ccccc7n56)c4)c3)nc(-c3ccccc3)c12.[Br-].[Br-],,,,,,,,
> 500,> 500,> 500,> 500,> 500,> 500,> 500,Cl.O=c1[nH]c2ccccc2n2c(-c3cccnc3)nc(-c3ccccc3)c12,,,,,,,,
> 500,> 500,> 500,> 500,> 500,> 500,> 500,Cl.O=c1[nH]c2ccccc2n2c(-c3ccccn3)nc(-c3ccccc3)c12,,,,,,,,

SMILES,MIC (Aspergillus niger [1]) [µg/mL],MIC [2] [µg/mL],MIC (Candida albicans [3]) [µg/mL],MIC (Pseudomonas aeruginosa [4]) [µg/mL],MIC (Staphylococcus aureus [5]) [µg/mL],MIC (Escherichia coli [6]) [µg/mL],MIC (Bacillus cereus [7]) [µg/mL],LD50 [8] [mg/kg],MFC (Candida albicans [9]) [µg/mL],MBC (Pseudomonas aeruginosa [10]) [µg/mL],MBC (Bacillus cereus [11]) [µg/mL],MBC (Staphylococcus aureus [12]) [µg/mL],MFC [13] [µg/mL],MFC (Aspergillus niger [14]) [µg/mL],MBC (Escherichia coli [15]) [µg/mL]
CCCCCC[n+]1cccc(-c2nc(-c3ccccc3)c3c(=O)[nH]c4ccccc4n23)c1.[Br-],> 500,> 500,250,> 500,62.5,> 500,125,75.8,,,,,,,
CCCCCCCCC[n+]1cccc(-c2nc(-c3ccccc3)c3c(=O)n(CCCCCC)c4ccccc4n23)c1.[Br-],> 500,250,0.97,> 500,0.97,500,0.97,120,50,> 500,50,5,250,> 500,500
CCCC[n+]1cccc(-c2nc(-c3ccccc3)c3c(=O)[nH]c4ccccc4n23)c1.[I-],> 500,> 500,> 500,> 500,500,> 500,> 500,63.2,,,,,,,
O=c1[nH]c2ccccc2n2c(-c3ccc[n+](Cc4ccccc4)c3)nc(-c3ccccc3)c12.[Cl-],> 500,500,62.5,> 500,31.3,> 500,125,65.7,,,,,,,
